# Assays:
# [1] = system: NO production in chicken macrophages; details: ref Sung et al., 1994; cited from earlier work
# [2] = system: immune-activated NO production by mouse peritoneal cells; experiment: in vitro nitric oxide; type: cell-based; details: for IC50: read-out: NO-inhibitory IC 50, LPS/IFN-γ stimulated mouse peritoneal cells, 24 h; for concentration at which NO-suppressive effects were already apparent: dose-response, Fig. 2
# Outline: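 Peritoneal lavage cells (8 mL saline) pooled from 4–10 female C57BL/6 mice, 8–10 weeks old, seeded at 2 × 10^6 cells/mL in RPMI-1640 with 10% FBS, 37 °C, 5% CO2. Test compound (DMSO stock diluted in medium; DMSO control) added for 24 h with IFN-γ 0.5 ng/mL plus E. coli LPS 0.1 ng/mL, duplicates. Supernatant nitrite measured by Griess reagent at A540 against a nitrite standard curve, expressed as % of control.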
# vaccinia virus = experiment: antiviral activity, vaccinia virus in HeLa cells; type: cell-based; details: Orthopoxvirus vaccinia, read-out: antiviral EC50
# [3] = system: respiratory syncytial virus (RSV); experiment: antiviral activity, respiratory syncytial virus in HeLa cells; type: cell-based; details: human respiratory syncytial virus, read-out: antiviral EC50
# HIV-1 = experiment: antiviral activity, HIV-1 in CEM cells; type: cell-based; details: Human immunodeficiency virus 1, CCRF-CEM, read-out: antiviral EC50
# Reovirus-1 = experiment: antiviral activity, Reovirus-1 in MDCK cells; type: cell-based; details: read-out: antiviral EC50
# HSV-2 = experiment: antiviral activity, HSV-2 in HeLa cells; type: cell-based; details: Human alphaherpesvirus 2, HeLa, read-out: antiviral EC50
# Punta Toro virus = experiment: antiviral activity, Punta Toro virus in MDCK cells; type: cell-based; details: read-out: antiviral EC50
# [4] = system: viruses such as members of the Herpes, Picorna, and Pox groups; details: ref Marcialis et al., 1973, 1974, La Colla et al., 1975; cited from earlier work
# Feline herpes virus = experiment: antiviral activity, Feline herpes virus in CRFK cells; type: cell-based; details: read-out: antiviral EC50
# HIV-2 = experiment: antiviral activity, HIV-2 in CEM cells; type: cell-based; details: Human immunodeficiency virus 2, CCRF-CEM, read-out: antiviral EC50
# [5] = system: vesicular stomatitis virus (VSV); experiment: microbe, parasite or virus in culture; type: cell-based; details: HeLa, read-out: antiviral EC50
# HSV-1 = experiment: antiviral activity, HSV-1 in HeLa cells; type: cell-based; details: Human alphaherpesvirus 1, HeLa, read-out: antiviral EC50
# Parainfluenza 3-virus = experiment: antiviral activity, Parainfluenza 3-virus in MDCK cells; type: cell-based; details: read-out: antiviral EC50
molecule,measurement,setting,value
"Nc1cc(O)nc(N)n1 [2,4-diamino-6-hydroxypyrimidine]",effect on NO production (in words),[1],suppresses NO production
"N=C(N)NN [Aminoguanidine, aminoguanidine, reference compound]",IC50,[2],77.8 µM
"Nc1nc(Cl)cc(Cl)n1 [Compound B1, 2-amino-4,6-dichloropyrimidine]",EC50,vaccinia virus,> 100 mg/L
same,EC50,[3],> 100 mg/L
same,EC50,HIV-1,> 100 mg/L
same,EC50,Reovirus-1,> 100 mg/L
same,EC50,HSV-2,> 100 mg/L
same,EC50,Punta Toro virus,> 100 mg/L
same,concentration required for antiviral activities described in the literature,[4],~100 µg/mL
same,EC50,Feline herpes virus,> 100 mg/L
same,EC50,HIV-2,> 100 mg/L
same,EC50,[5],> 100 mg/L
same,EC50,HSV-1,> 100 mg/L
same,EC50,Parainfluenza 3-virus,> 100 mg/L
"C#CCc1c(Cl)nc(N)nc1Cl [Compound B6, 4,6-Dichloro-5-(prop-2-yn-1-yl)pyrimidin-2-amine]",concentration at which NO-suppressive effects were already apparent,[2],2.5 µM
"Nc1nc(Cl)c(F)c(Cl)n1 [Compound B12, 5-fluoro-2-amino-4,6-dichloropyrimidine]",concentration at which NO-suppressive effects were already apparent,[2],2.5 µM
same,effect on immune-activated NO production (in words),[2]; mouse peritoneal cells,nearly completely suppressed the production of NO
"N-(3-aminomethyl)-benzylacetamide [1,400 W, reference compound]",IC50,[2],3.87 µM
